In ChEMBL document CHEMBL1133060, “N-(indol-3-ylglyoxylyl)piperidines: high affinity agonists of human GABA-A receptors containing the alpha1 subunit” (Bioorg Med Chem Lett, 2000):

Assays:
[1] = target: T1, GABA-A receptor; alpha-1/beta-2/gamma-2 (Homo sapiens, UniProt P14867+P18507+P47870); test: Binding affinity evaluated by ability to displace [3H]Ro-151788 from recombinant human Gamma-aminobutyric acid A receptor alpha-1-beta-2-gamma-2 expressed in L(tk-)cells; format: cell-based
T1 sequence (P14867 whole entry): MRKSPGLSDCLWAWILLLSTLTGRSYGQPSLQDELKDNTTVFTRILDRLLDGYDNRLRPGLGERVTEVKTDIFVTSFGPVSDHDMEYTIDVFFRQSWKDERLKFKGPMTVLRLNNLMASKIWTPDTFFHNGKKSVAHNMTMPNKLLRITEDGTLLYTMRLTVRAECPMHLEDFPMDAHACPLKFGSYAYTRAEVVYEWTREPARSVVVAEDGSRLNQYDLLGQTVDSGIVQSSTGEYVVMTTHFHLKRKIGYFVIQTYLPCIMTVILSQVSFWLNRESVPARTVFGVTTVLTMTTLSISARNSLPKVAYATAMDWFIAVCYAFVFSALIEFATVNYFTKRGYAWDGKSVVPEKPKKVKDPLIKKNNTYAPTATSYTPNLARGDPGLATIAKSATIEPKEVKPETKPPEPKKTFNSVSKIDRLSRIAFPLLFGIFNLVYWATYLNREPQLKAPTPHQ
T1 sequence (P47870 whole entry): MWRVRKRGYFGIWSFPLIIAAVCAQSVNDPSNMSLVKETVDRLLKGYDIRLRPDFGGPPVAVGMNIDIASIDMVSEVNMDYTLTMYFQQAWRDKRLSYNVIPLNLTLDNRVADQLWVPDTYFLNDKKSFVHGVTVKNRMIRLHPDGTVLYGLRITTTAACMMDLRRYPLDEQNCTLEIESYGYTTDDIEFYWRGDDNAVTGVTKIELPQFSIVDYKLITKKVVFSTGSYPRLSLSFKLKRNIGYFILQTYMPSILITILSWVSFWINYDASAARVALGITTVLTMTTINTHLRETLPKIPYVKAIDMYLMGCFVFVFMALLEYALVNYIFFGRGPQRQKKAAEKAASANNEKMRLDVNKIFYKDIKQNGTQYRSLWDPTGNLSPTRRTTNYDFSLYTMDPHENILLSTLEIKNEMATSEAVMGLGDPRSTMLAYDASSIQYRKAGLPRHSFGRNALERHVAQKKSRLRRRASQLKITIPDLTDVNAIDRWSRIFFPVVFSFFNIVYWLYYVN
T1 sequence (P18507 whole entry): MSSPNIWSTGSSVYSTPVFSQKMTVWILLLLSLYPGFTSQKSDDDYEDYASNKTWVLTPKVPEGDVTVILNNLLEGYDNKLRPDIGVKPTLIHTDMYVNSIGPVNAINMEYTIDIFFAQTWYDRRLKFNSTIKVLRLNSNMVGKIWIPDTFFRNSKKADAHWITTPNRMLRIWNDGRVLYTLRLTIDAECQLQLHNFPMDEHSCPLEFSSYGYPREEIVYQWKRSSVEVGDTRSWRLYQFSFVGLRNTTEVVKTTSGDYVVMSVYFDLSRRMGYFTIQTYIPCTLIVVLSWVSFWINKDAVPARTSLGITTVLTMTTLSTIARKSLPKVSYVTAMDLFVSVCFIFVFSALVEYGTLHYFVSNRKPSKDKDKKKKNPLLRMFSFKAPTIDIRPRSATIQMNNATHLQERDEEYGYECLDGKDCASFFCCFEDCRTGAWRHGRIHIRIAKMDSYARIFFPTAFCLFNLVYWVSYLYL

[2] = target: T2, GABA-A receptor; alpha-3/beta-3/gamma-2 (Homo sapiens, UniProt P18507+P28472+P34903); test: Binding affinity evaluated by ability to displace [3H]Ro-151788 from recombinant human Gamma-aminobutyric acid A receptor alpha-3-beta-3-gamma-2 expressed in L(tk-)cells; format: cell-based
T2 sequence (P18507 whole entry): T1 sequence (P18507 whole entry)
T2 sequence (P28472 whole entry): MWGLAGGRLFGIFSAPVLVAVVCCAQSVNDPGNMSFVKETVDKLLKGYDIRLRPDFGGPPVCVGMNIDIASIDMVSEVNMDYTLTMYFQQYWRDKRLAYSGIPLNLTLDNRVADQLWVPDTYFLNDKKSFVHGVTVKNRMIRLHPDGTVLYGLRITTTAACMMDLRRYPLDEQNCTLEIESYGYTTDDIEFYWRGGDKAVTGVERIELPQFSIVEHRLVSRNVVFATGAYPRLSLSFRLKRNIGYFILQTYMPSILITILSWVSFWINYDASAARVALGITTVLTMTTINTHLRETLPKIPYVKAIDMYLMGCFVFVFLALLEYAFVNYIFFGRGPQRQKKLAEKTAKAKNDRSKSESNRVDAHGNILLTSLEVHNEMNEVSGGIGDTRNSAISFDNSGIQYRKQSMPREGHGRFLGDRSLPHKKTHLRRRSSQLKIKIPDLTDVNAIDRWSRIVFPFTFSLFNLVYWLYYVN
T2 sequence (P34903 whole entry): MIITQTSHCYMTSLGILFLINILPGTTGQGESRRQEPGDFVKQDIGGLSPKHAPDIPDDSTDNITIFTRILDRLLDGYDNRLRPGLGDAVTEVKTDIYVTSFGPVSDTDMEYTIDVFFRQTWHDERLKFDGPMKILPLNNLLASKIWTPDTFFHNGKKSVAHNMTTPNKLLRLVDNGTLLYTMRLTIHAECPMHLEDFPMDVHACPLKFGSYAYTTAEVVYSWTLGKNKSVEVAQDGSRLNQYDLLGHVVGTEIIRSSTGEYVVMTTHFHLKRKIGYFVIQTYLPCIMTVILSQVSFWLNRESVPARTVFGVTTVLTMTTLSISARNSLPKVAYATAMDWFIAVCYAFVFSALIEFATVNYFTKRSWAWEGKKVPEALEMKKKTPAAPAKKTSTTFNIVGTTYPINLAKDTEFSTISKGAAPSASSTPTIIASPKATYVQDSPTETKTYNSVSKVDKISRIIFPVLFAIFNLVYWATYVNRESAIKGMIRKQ

[3] = target: T3, GABA-A receptor; alpha-2/beta-3/gamma-2 (Homo sapiens, UniProt P18507+P28472+P47869); test: Binding affinity evaluated by ability to displace [3H]-Ro-15-1788 from recombinant human Gamma-aminobutyric acid A receptor alpha-2-beta-3-gamma-2 expressed in L(tk-)cells; format: cell-based
T3 sequence (P18507 whole entry): T1 sequence (P18507 whole entry)
T3 sequence (P28472 whole entry): T2 sequence (P28472 whole entry)
T3 sequence (P47869 whole entry): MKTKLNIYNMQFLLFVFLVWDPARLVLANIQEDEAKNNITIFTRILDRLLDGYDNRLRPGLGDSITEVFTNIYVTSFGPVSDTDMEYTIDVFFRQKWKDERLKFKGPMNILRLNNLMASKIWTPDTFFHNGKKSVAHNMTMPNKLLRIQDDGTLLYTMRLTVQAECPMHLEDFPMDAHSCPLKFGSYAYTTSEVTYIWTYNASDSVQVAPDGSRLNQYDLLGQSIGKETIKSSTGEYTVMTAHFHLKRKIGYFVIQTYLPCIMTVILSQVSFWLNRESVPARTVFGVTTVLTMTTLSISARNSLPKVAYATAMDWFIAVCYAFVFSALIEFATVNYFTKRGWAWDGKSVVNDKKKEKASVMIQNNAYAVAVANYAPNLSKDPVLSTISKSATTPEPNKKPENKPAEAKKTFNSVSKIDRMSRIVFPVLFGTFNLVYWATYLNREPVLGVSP

[4] = target: T4, GABA-A receptor; alpha-1/beta-2/gamma-2 (Homo sapiens) (UniProt P14867+P47870+P18507); test: Ability to affect GABA-induced chloride current in Xenopus oocytes transiently expressing human GABA-A alpha-1-beta-2-gamma-2 receptors using two-electrode voltage-clamp electrophysiology at test concentration of 3 uM; format: functional, cell-based; conditions: Oocyte
Outline: (§1)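 The GABA EC20 (concentration giving 20% of maximal GABA current) was determined separately for each oocyte, range 4–30 μM. Compound was then coapplied with GABA at that EC20 to measure modulation of the current. Mean ± SEM, n = 3-5.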

[5] = target: T4, GABA-A receptor; alpha-1/beta-2/gamma-2 (Homo sapiens); test: Ability to affect GABA-induced chloride current in Xenopus oocytes transiently expressing human GABA-A alpha-1-beta-2-gamma-2 receptors using two-electrode voltage-clamp electrophysiology at test concentration of 30 uM; format: functional, cell-based; conditions: Oocyte; outline: as §1

Compound	Ki [1] [nM]	Ki [2] [nM]	Ki [3] [nM]	Efficacy [4] [%]	Efficacy [5] [%]
CCOC(=O)[C@@H]1C[C@H](C(=O)OCC)CN(C(=O)C(=O)c2c[nH]c3ccccc23)C1	14	23	22		
CN(Cc1ccccc1)C(=O)C1CCCN(C(=O)C(=O)c2c[nH]c3ccccc23)C1 (centres undefined)	14	96	40		
CCOC(=O)CC1CCCN1C(=O)C(=O)c1c[nH]c2c(OC)cccc12 (centres undefined)	460	320	270		
CCOC(=O)CC1CCCN1C(=O)C(=O)c1c[nH]c2c(C)cccc12 (centres undefined)	510	500	440		
O=C(C(=O)N1Cc2ccccc2C1)c1c[nH]c2ccccc12	200	19000	1300	64	
O=C(C(=O)N1CCc2ccccc2C1)c1c[nH]c2ccccc12	380	720	680		
O=C(C(=O)N1CCCC(C(=O)NCc2ccccc2)C1)c1c[nH]c2ccccc12 (centres undefined)	300	1500	970		
CCOC(=O)[C@@H]1C[C@@H](C(=O)OCC)CN(C(=O)C(=O)c2c[nH]c3ccccc23)C1	400	250	200		
CN(Cc1ccccc1)C(=O)[C@@H]1CCCN(C(=O)C(=O)c2c[nH]c3ccccc23)C1	7.3	50	19		
O=C(C(=O)N1CCCC1Cc1ccccc1)c1c[nH]c2ccccc12 (centres undefined)	440	960	830		
O=C(C(=O)N1CCCC(C(=O)OCc2ccccc2)C1)c1c[nH]c2ccccc12 (centres undefined)	77	91	180		
CN(Cc1ccccc1)C(=O)[C@H]1CCCN(C(=O)C(=O)c2c[nH]c3ccccc23)C1	140	670	250		
CCOC(=O)CC1CCCN1C(=O)C(=O)c1c[nH]c2ccccc12 (centres undefined)	890	570	430		28
CCOC(=O)C1CCCN(C(=O)C(=O)c2c[nH]c3ccccc23)C1 (centres undefined)	880	990	390		
